According to ChEMBL document CHEMBL4373651, “Indole compounds with N-ethyl morpholine moieties as CB2 receptor agonists for anti-inflammatory management of pain: synthesis and biological evaluation” (Medchemcomm, 2019):
The source made the active and inactive calls.

Columns and labels:
[1] = molecular target: Cannabinoid receptor 1 (Homo sapiens, UniProt P21554); assay: Agonist activity at human CB1 receptor expressed in CHO cells coexpressing Galpha16 assessed as reduction in forsklin-induced cAMP production incubated for 30 mins by cAMP Hunter assay based […] analysis; type: cell-based
Summary of the method: (§1)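 CHO cells expressing human CB1 or CB2 with Gα16, seeded overnight at 37 °C. Test compounds in stimulation buffer with 1 mM IBMX, 0.25% BSA and forskolin, 30 min at 37 °C. Cells lysed, cAMP read by enzyme fragment complementation chemiluminescence kit. Triplicate per dilution. Efficacy relative to CP-55940 reference run twice per plate. EC50 from means.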

[2] = molecular target: Cannabinoid receptor 2 (Homo sapiens, UniProt P34972); assay: Agonist activity at human CB2 receptor expressed in CHO cells coexpressing Galpha16 assessed as reduction in forsklin-induced cAMP production incubated for 30 mins by cAMP Hunter assay based […] analysis; type: functional, cell-based; summary of the method: as §1
[3] = Selectivity ratio of EC50 for human CB1 receptor expressed in CHO cells coexpressing Galpha16 to EC50 for human CB2 receptor expressed in CHO cells coexpressing Galpha16
Summary of the method: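 Ratio of EC50 values from the CB1 and CB2 cAMP assays in CHO-Gα16 cells: 30 min compound exposure at 37 °C with 1 mM IBMX and forskolin, chemiluminescent cAMP read-out, triplicates.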

[4] = test system: Rattus norvegicus; assay: Antiinflammatory hyperalgesic activity against complete freund's adjuvant-induced mechanical hyperalgesic Sprague-Dawley rat model assessed as increase in paw withdraw latency at 10 mg/kg, ip pretreated with CFA for 24 hrs followed by compound administration and measured at 1 hr to 9 hrs by analgesiometer analysis; type: functional, organism-based
Summary of the method: (§2)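 Male Sprague-Dawley rats, 180–200 g. Baseline mechanical paw withdrawal threshold taken with analgesiometer pressure on left hind paw, cut-off 250 g, endpoint complete withdrawal. Intraplantar 50% CFA (50 µL in 0.9% saline) under isoflurane. At 24 h, pre-drug threshold, then single i.p. dose of 0.0025–10 mg kg-1, antagonist combination or vehicle (2 mL kg-1). Thresholds read 1–24 h after dosing. % reversal = (post − pre)/(baseline − pre) × 100.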

[5] = test system: Rattus norvegicus; assay: Antiinflammatory hyperalgesic activity against complete freund's adjuvant-induced mechanical hyperalgesic Sprague-Dawley rat model assessed as paw withdraw latency at 10 mg/kg, ip pretreated with CFA for 24 hrs followed by compound administration and measured at 24 hrs by analgesiometer analysis; type: functional, organism-based; summary of the method: as §2
[6] = test system: Rattus norvegicus; assay: (§3) Antiinflammatory hyperalgesic activity against complete freund's adjuvant-induced mechanical hyperalgesic Sprague-Dawley rat model assessed as decrease in IL-1 beta production in paw skin at 10 mg/kg, ip pretreated with CFA for 24 hrs followed by compound administration and measured after 1 hr by ELISA relative to control; type: functional
Summary of the method: (§4)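 Male Sprague-Dawley rats, 180–200 g, isoflurane anaesthesia. Left hind paw given intraplantar 50% CFA (50 µL in 0.9% saline), or saline. At 24 h, single i.p. dose of drug, antagonist, combination or vehicle (2 mL kg-1). 1 h after dosing, paw skin taken and homogenised in ice-cold buffer with protease inhibitor, then centrifuged. IL-1β, IL-6 and TNF-α in supernatant by ELISA. n = 6, one-way ANOVA with Tukey test.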

[7] = test system: Rattus norvegicus; assay: as §3, with “IL-6” for “IL-1 beta”; type: functional; summary of the method: as §4
[8] = test system: Rattus norvegicus; assay: as §3, with “TNF alpha” for “IL-1 beta”; type: functional; summary of the method: as §4

Cannabinoid receptor 1, sequence (P21554 whole entry, the tested form may be a part): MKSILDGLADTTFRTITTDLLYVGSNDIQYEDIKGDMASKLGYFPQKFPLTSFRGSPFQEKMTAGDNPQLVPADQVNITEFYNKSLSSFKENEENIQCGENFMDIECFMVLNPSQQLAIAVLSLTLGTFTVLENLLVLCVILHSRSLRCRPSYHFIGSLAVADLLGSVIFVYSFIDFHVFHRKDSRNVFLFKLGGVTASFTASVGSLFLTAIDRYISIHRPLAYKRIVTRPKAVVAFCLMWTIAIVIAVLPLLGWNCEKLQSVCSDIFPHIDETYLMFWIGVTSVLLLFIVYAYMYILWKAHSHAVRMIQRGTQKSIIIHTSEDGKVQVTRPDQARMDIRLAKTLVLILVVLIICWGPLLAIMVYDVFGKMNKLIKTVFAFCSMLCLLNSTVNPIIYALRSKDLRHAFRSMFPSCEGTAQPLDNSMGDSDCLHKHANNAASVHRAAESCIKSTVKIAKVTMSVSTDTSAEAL
Cannabinoid receptor 2, sequence (P34972 whole entry): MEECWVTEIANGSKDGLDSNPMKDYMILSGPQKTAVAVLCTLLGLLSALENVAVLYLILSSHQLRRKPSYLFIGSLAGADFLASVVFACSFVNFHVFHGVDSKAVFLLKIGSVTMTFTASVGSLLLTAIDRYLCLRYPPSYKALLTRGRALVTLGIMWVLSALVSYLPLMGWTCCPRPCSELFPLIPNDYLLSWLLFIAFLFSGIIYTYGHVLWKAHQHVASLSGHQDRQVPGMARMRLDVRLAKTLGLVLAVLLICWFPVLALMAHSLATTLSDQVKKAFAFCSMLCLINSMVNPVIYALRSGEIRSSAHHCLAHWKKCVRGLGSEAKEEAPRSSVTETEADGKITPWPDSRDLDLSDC

Structure (SMILES) | EC50 ([1]; cho) | EC50 ([2]; cho) | EC50 ([2]; read-out: EC50) [µM] | other results
Cc1c(CCN2CCOCC2)c2cc(Cl)ccc2n1CC(=O)N1CCCCC1 | Not Active | Not Active |  | 
COc1ccc2c(c1)c(CCN1CCOCC1)c(C)n2C(=O)N1CCCC1 | Not Active |  | 26.4 | 
COc1ccc2c(c1)c(CC(=O)NC1CCCCC1)c(C)n2CCN1CCOCC1 | Not Active |  | > 100 | 
Cc1c(CCN2CCOCC2)c2cc(F)ccc2n1CC(=O)NC1CC1 | Not Active |  | 3.9 | 
Cc1c(CC(=O)NC2CC2)c2cc(Cl)ccc2n1CCN1CCOCC1 | Not Active |  | 1.2 | 
Cc1c(CCN2CCOCC2)c2cc(Cl)ccc2n1CC(=O)NCc1ccc2c(c1)OCO2 | Not Active | Not Active |  | 
COc1ccc2c(c1)c(CC(=O)NC1CCCC1)c(C)n2CCN1CCOCC1 | Not Active | Not Active |  | 
Cc1c(CCN2CCOCC2)c2cc(Cl)ccc2n1CC(=O)NC1CCCC1 | Not Active |  | 16.1 | 
Cc1c(CC(=O)NC2CCCCC2)c2cc(F)ccc2n1CCN1CCOCC1 | Not Active |  | > 100 | 
Cc1c(CCN2CCOCC2)c2cc(F)ccc2n1CC(=O)NCC1CC1 | Not Active |  | 4.2 | 
Cc1c(CC(=O)N2CCCC2)c2cc(F)ccc2n1CCN1CCOCC1 | Not Active | Not Active |  | 
COc1ccc2c(c1)c(CC(=O)NCC1CC1)c(C)n2CCN1CCOCC1 | Not Active | Not Active |  | 
Cc1c(CCN2CCOCC2)c2cc(Br)ccc2n1CC(=O)N1CCCC1 | Not Active | Not Active |  | 
Cc1c(CC(=O)NC2CC2)c2cc(F)ccc2n1CCN1CCOCC1 | Not Active |  | 4.1 | 
COc1ccc2c(c1)c(CC(=O)N1CCCC1)c(C)n2CCN1CCOCC1 | Not Active | Not Active |  | 
Cc1c(CC(=O)NC2CCCCC2)c2cc(Cl)ccc2n1CCN1CCOCC1 | Not Active |  | > 100 | 
Cc1c(CCN2CCOCC2)c2cc(F)ccc2n1C(=O)N1CCCC1 | Not Active | Not Active |  | 
Cc1c(CCN2CCOCC2)c2cc(Br)ccc2n1CC(=O)NCC1CC1 | Not Active |  | 5.4 | 
Cc1c(CCN2CCOCC2)c2cc(Br)ccc2n1CC(=O)NC1CC1 | Not Active |  | 8.2 | 

Structure (SMILES) | EC50 ([1]; cho) | EC50 ([2]; cho) | EC50 ([2]; read-out: EC50) [µM] | other results
Cc1c(CCN2CCOCC2)c2cc(F)ccc2n1CC(=O)NC1CCCC1 | Not Active |  | 5.5 | 
Cc1c(CCN2CCOCC2)c2cc(F)ccc2n1CC(=O)NC1CCCCC1 | Not Active | Not Active |  | 
Cc1c(CC(=O)NC2CCCC2)c2cc(Cl)ccc2n1CCN1CCOCC1 | Not Active |  | 2.7 | 
COc1ccc2c(c1)c(CC(=O)N1CCCCC1)c(C)n2CCN1CCOCC1 | Not Active |  | > 100 | 
Cc1c(CCN2CCOCC2)c2cc(Br)ccc2n1C(=O)N1CCCC1 | Not Active | Not Active |  | 
COc1ccc2c(c1)c(CCN1CCOCC1)c(C)n2CC(=O)N1CCCCC1 | Not Active |  | 41.9 | 
Cc1c(CC(=O)NCc2ccc3c(c2)OCO3)c2cc(Cl)ccc2n1CCN1CCOCC1 | Not Active | Not Active |  | 
COc1ccc2c(c1)c(CCN1CCOCC1)c(C)n2CC(=O)NC1CCCCC1 | Not Active |  | 11.6 | 
COc1ccc2c(c1)c(CC(=O)NCc1ccc3c(c1)OCO3)c(C)n2CCN1CCOCC1 | Not Active | Not Active |  | 
Cc1c(CCN2CCOCC2)c2cc(Br)ccc2n1C(=O)c1cccc(Cl)c1Cl |  |  | 0.0523 | EC50 ([1]; read-out: EC50): > 100 µM; Ratio EC50 [3]: >1000
Cc1c(CC(=O)N2CCCCC2)c2cc(Cl)ccc2n1CCN1CCOCC1 | Not Active | Not Active |  | 
Cc1c(CCN2CCOCC2)c2cc(Cl)ccc2n1CC(=O)NC1CCCCC1 | Not Active | Not Active |  | 
Cc1c(CC(=O)NCC2CC2)c2cc(F)ccc2n1CCN1CCOCC1 | Not Active |  | 3.1 | 
Cc1c(CCN2CCOCC2)c2cc(Br)ccc2n1CC(=O)NC1CCCCC1 | Not Active | Not Active |  | 
Cc1c(CCN2CCOCC2)c2cc(F)ccc2n1CC(=O)N1CCCCC1 | Not Active | Not Active |  | 
Cc1c(CC(=O)NC2CCCC2)c2cc(F)ccc2n1CCN1CCOCC1 | Not Active |  | 0.476 | Ratio EC50 [3]: >1000
COc1ccc2c(c1)c(CCN1CCOCC1)c(C)n2CC(=O)NCc1ccc2c(c1)OCO2 | Not Active |  | 28.1 | 
Cc1c(CC(=O)N2CCCC2)c2cc(Cl)ccc2n1CCN1CCOCC1 | Not Active | Not Active |  | 
COc1ccc2c(c1)c(CCN1CCOCC1)c(C)n2CC(=O)NC1CCCC1 | Not Active |  | 5.6 | 

Structure (SMILES) | EC50 ([1]; cho) | EC50 ([2]; cho) | EC50 ([2]; read-out: EC50) [µM] | other results
Cc1c(CCN2CCOCC2)c2cc(Cl)ccc2n1CC(=O)N1CCCC1 | Not Active | Not Active |  | 
Cc1c(CC(=O)NCc2ccc3c(c2)OCO3)c2cc(F)ccc2n1CCN1CCOCC1 | Not Active | Not Active |  | 
COc1ccc2c(c1)c(CCN1CCOCC1)c(C)n2C(=O)c1cccc(Cl)c1Cl |  |  | 0.0507 | EC50 ([1]; read-out: EC50): 16.1 µM; Activity [4]: Active; Activity [5]: inactive; fold change (FC) [6]: 1.4; fold change (FC) [7]: 2.5; fold change (FC) [8]: 1.6; Ratio EC50 [3]: >1000
Cc1c(CCN2CCOCC2)c2cc(Br)ccc2n1CC(=O)N1CCCCC1 | Not Active | Not Active |  | 
Cc1c(CCN2CCOCC2)c2cc(F)ccc2n1CC(=O)NCc1ccc2c(c1)OCO2 | Not Active | Not Active |  | 
COc1ccc2c(c1)c(CCN1CCOCC1)c(C)n2CC(=O)NC1CC1 | Not Active | Not Active |  | 
Cc1c(CCN2CCOCC2)c2cc(Br)ccc2n1CC(=O)NC1CCCC1 | Not Active |  | 20.2 | 
Cc1c(CC(=O)N2CCCCC2)c2cc(F)ccc2n1CCN1CCOCC1 | Not Active | Not Active |  | 
Cc1c(CCN2CCOCC2)c2cc(F)ccc2n1CC(=O)N1CCCC1 | Not Active | Not Active |  | 
COc1ccc2c(c1)c(CCN1CCOCC1)c(C)n2CC(=O)NCC1CC1 | Not Active |  | > 100 | 
Cc1c(CCN2CCOCC2)c2cc(Br)ccc2n1CC(=O)NCc1ccc2c(c1)OCO2 | Not Active | Not Active |  | 
Cc1c(CCN2CCOCC2)c2cc(Cl)ccc2n1C(=O)c1cccc(Cl)c1Cl |  |  | 0.117 | EC50 ([1]; read-out: EC50): 79.8 µM; Ratio EC50 [3]: >1000
Cc1c(CCN2CCOCC2)c2cc(Cl)ccc2n1CC(=O)NC1CC1 | Not Active |  | 5.3 | 
COc1ccc2c(c1)c(CCN1CCOCC1)c(C)n2CC(=O)N1CCCC1 | Not Active |  | > 100 | 
COc1ccc2c(c1)c(CC(=O)NC1CC1)c(C)n2CCN1CCOCC1 | Not Active | Not Active |  | 
Cc1c(CCN2CCOCC2)c2cc(Cl)ccc2n1CC(=O)NCC1CC1 | Not Active |  | 14.3 | 
Cc1c(CCN2CCOCC2)c2cc(Cl)ccc2n1C(=O)N1CCCC1 | Not Active | Not Active |  | 
Cc1c(CC(=O)NCC2CC2)c2cc(Cl)ccc2n1CCN1CCOCC1 | Not Active |  | 0.594 | Ratio EC50 [3]: >1000
